According to ChEMBL document CHEMBL1124107, “Antihypertensive thiadiazoles. 1. Synthesis of some 2-aryl-5-hydrazino-1,3,4-thiadiazoles with vasodilator activity” (1988):
The source made the active and inactive calls. The calls are words filed in the database; no cut-off is given here.

How the values were obtained:
[1] = tested on: Rattus norvegicus; test: Maximum percentage reduction in mean blood pressure in metacorticoid (DOCA) hypertensive rats at a standard oral dose of 100 mg/kg; type: functional
Method in brief: (§1)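 DOCA hypertensive rats, n = 3-5. Food removed 18 h before oral dosing; ip injections given to unstarved animals. Blood pressure recorded by pressure transducer under minimal restraint, twice before dosing with drug or isotonic saline vehicle, then at 1, 2, 3, 5 and 22 h. MABP taken as diastolic plus one-third pulse pressure.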

[2] = tested on: Rattus norvegicus; test: Maximum percentage reduction in mean blood pressure in metacorticoid (DOCA) hypertensive rats at a standard oral dose of 50 mg/kg; type: functional; method in brief: as §1
[3] = tested on: Rattus norvegicus; test: Increase in diastolic blood pressure for 0.1 ug/kg intravenous dosing of noradrenaline in pithed rats; type: functional, Artery
Method in brief: (§2)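 Male rats (200-300 g) pretreated ip with drug or isotonic saline, groups of five, 1 or 2 h before pithing. Halothane anesthesia, tracheal cannulation, CNS destroyed via left orbit and spinal cord, artificial respiration with room air at 50 strokes/min. Pressor responses to iv noradrenaline (0.1-1.0 ug/kg), iv angiotensin (0.03-0.3 ug/kg), or whole sympathetic outflow stimulation.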

[4] = tested on: Rattus norvegicus; test: Increase in diastolic blood pressure for 0.3 ug/kg intravenous dosing of angiotensin in pithed rats; type: functional, Artery; method in brief: as §2
[5] = tested on: Rattus norvegicus; test: Increase in diastolic blood pressure for 0.3 ug/kg intravenous dosing of noradrenaline in pithed rats; type: functional, Artery; method in brief: as §2
[6] = species: Rattus norvegicus; test: Increase in diastolic blood pressure for 1 Htz electrical stimulation in the pithed rats; type: functional, Artery; method in brief: as §2
[7] = tested on: Rattus norvegicus; test: Increase in diastolic blood pressure for 1.0 ug/kg intravenous dosing of noradrenaline in pithed rats; type: functional, Artery; method in brief: as §2
[8] = species: Rattus norvegicus; test: Increase in diastolic blood pressure for 3 Htz electrical stimulation in the pithed rats; type: functional, Artery; method in brief: as §2
[9] = species: Rattus norvegicus; test: Increase in diastolic blood pressure for 6 Htz electrical stimulation in the pithed rats; type: functional, Artery; method in brief: as §2
[10] = tested on: Rattus norvegicus; test: Increase in diastolic blood pressure for 0.03 ug/kg intravenous dosing of angiotensin in pithed rats; type: functional, Artery; method in brief: as §2
[11] = tested on: Rattus norvegicus; test: Increase in diastolic blood pressure for 0.1 ug/kg intravenous dosing of angiotensin in pithed rats; type: functional, Artery; method in brief: as §2
[12] = tested on: Rattus norvegicus; test: Maximum percentage reduction in mean blood pressure and heart rate in metacorticoid (DOCA) hypertensive rats at a standard oral dose of 100 mg/kg
[13] = tested on: Rattus norvegicus; test: Maximum percentage reduction in mean blood pressure and heart rate in metacorticoid (DOCA) hypertensive rats at a standard oral dose of 25 mg/kg; type: functional; method in brief: as §1
[14] = tested on: Rattus norvegicus; test: Maximum percentage reduction in mean blood pressure and heart rate in metacorticoid (DOCA) hypertensive rats at a standard oral dose of 50 mg/kg; type: functional; method in brief: as §1
[15] = tested on: Rattus norvegicus; test: Maximum percentage reduction in mean blood pressure in metacorticoid (DOCA) hypertensive rats at standard intraperitoneal dose of 100 mg/kg; type: functional; conditions: route oral, in the assay text read “oral” for “intraperitoneal”; method in brief: as §1
[16] = tested on: Rattus norvegicus; test: Increase in diastolic blood pressure at 0.03 ug/kg intravenous dosing of angiotensin in pithed rats; type: functional, Artery; method in brief: as §2
[17] = tested on: Rattus norvegicus; test: Increase in diastolic blood pressure at 0.1 ug/kg intravenous dosing of angiotensin in pithed rats; type: functional, Artery; method in brief: as §2
[18] = tested on: Rattus norvegicus; test: Increase in diastolic blood pressure at 0.1 ug/kg intravenous dosing of noradrenaline in pithed rats; type: functional, Artery; method in brief: as §2
[19] = tested on: Rattus norvegicus; test: Increase in diastolic blood pressure at 0.3 ug/kg intravenous dosing of angiotensin in pithed rats; type: functional, Artery; method in brief: as §2
[20] = tested on: Rattus norvegicus; test: Increase in diastolic blood pressure at 0.3 ug/kg intravenous dosing of noradrenaline in pithed rats; type: functional, Artery; method in brief: as §2
[21] = species: Rattus norvegicus; test: Increase in diastolic blood pressure at 1 Htz electrical stimulation in the pithed rats; type: functional, Artery; method in brief: as §2
[22] = species: Rattus norvegicus; test: Increase in diastolic blood pressure at 3 Htz electrical stimulation in the pithed rats; type: functional, Artery; method in brief: as §2
[23] = species: Rattus norvegicus; test: Increase in diastolic blood pressure at 6 Htz electrical stimulation in the pithed rats; type: functional, Artery; method in brief: as §2
[24] = tested on: Rattus norvegicus; test: Maximum percentage reduction in mean blood pressure in metacorticoid (DOCA) hypertensive rats at a standard oral dose of 25 mg/kg; type: functional; method in brief: as §1
[25] = tested on: Rattus norvegicus; test: Increase in diastolic blood pressure at 1.0 ug/kg intravenous dosing of noradrenaline in pithed rats; type: functional, Artery; method in brief: as §2
[26] = tested on: Rattus norvegicus; test: Maximum percentage reduction in mean blood pressure and heart rate in metacorticoid (DOCA) hypertensive rats at a standard oral dose of 100 mg/kg; IA = Inactive, Maximum percentage fall in MABP <10%; type: functional, organism-based; set-up: dose 100 mg/kg; method in brief: as §1
[27] = tested on: Rattus norvegicus; test: Maximum percentage reduction in mean blood pressure and heart rate in metacorticoid (DOCA) hypertensive rats at a standard intraperitoneal dose of 100 mg/kg; type: functional; conditions: route oral, in the assay text read “oral” for “intraperitoneal”; method in brief: as §1

Cl.NNc1nnc(-c2cccc(O)c2)s1
Reduction [1]: 16%

NNc1nnc(-c2c(Cl)cccc2Cl)s1
Reduction [1]: 50%

COc1ccccc1-c1nnc(NN)s1.Cl
Reduction [1]: 46% | Reduction [2]: 39%

CSc1ccccc1-c1nnc(NN)s1.Cl
Reduction [1]: 41%

NNc1nncc2ccccc12 [HYDRALAZINE]
Increase in blood pressure [3]: 8 mmHg | Increase in blood pressure [4]: 38 mmHg | Increase in blood pressure [5]: 15 mmHg | Increase in blood pressure [6]: 28 mmHg | Increase in blood pressure [7]: 28 mmHg | Increase in blood pressure [8]: 42 mmHg | Increase in blood pressure [9]: 54 mmHg | Increase in blood pressure [10]: 8 mmHg | Increase in blood pressure [11]: 21 mmHg

Cc1ccc(-c2nnc(NN)s2)cc1C.Cl
Reduction [1]: 22%

CCCOc1ccccc1-c1nnc(NN)s1.Cl
Reduction [1]: 46%

Nc1cc(N2CCCCC2)nc(N)[n+]1[O-] [MINOXIDIL]
Increase in blood pressure [3]: 10 mmHg | Increase in blood pressure [4]: 25 mmHg | Increase in blood pressure [5]: 25 mmHg | Increase in blood pressure [6]: 9 mmHg | Increase in blood pressure [7]: 45 mmHg | Increase in blood pressure [8]: 25 mmHg | Increase in blood pressure [9]: 31 mmHg | Increase in blood pressure [10]: 6 mmHg | Increase in blood pressure [11]: 13 mmHg | Reduction [12]: 42%

Cl.NNc1nnc(-c2ccccc2C(F)(F)F)s1
Reduction [1]: 49% | Reduction [2]: 33%

CC(C)(C)c1ccccc1-c1nnc(NN)s1
Reduction [1]: 58%

COc1ccc(Cl)c(OC)c1-c1nnc(NN)s1.Cl
Reduction [1]: 53%

Cc1ccccc1-c1nnc(NN)s1.Cl
Increase in blood pressure [3]: 10 mmHg | Increase in blood pressure [4]: 50 mmHg | Increase in blood pressure [5]: 16 mmHg | Increase in blood pressure [6]: 16 mmHg | Increase in blood pressure [7]: 29 mmHg | Increase in blood pressure [8]: 32 mmHg | Increase in blood pressure [9]: 41 mmHg | Increase in blood pressure [10]: 12 mmHg | Increase in blood pressure [11]: 28 mmHg | Reduction [13]: 33% | Reduction [14]: 48%

Cl.NNc1nnc(-c2ccc(Cl)cc2)s1
Reduction [15]: 28%

Cl.NNc1nnc(-c2ccccc2Cl)s1
Reduction [1]: 21%

Cl.NNc1nnc(-c2cccc(C(F)(F)F)c2)s1
Reduction [1]: 21%

Cc1ccc(-c2nnc(NN)s2)cc1.Cl
Reduction [1]: 28%

Cc1cc(C)cc(-c2nnc(NN)s2)c1.Cl
Reduction [1]: 18%

Cl.NNc1nnc(-c2ccccc2)s1
Reduction [1]: 42%

C[S+]([O-])c1ccccc1-c1nnc(NN)s1.Cl (stereo not given)
Increase in blood pressure [16]: 4 mmHg | Increase in blood pressure [17]: 11 mmHg | Increase in blood pressure [18]: 6 mmHg | Increase in blood pressure [19]: 29 mmHg | Increase in blood pressure [20]: 10 mmHg | Increase in blood pressure [21]: 19 mmHg | Increase in blood pressure [22]: 34 mmHg | Increase in blood pressure [23]: 47 mmHg | Reduction [24]: 31% | Reduction [2]: 45% | Increase in blood pressure [25]: 21 mmHg

Cl.NNc1nnc(-c2ccsc2)s1
Reduction [1]: 33%

CCCCCCOc1ccccc1-c1nnc(NN)s1
Reduction [26]: inactive

Cl.NNc1nnc(-c2cccc(Cl)c2)s1
Reduction [1]: 20%

Cc1cccc(C)c1-c1nnc(NN)s1.Cl
Reduction [1]: 54%

Cl.NNc1nnc(-c2cccs2)s1
Reduction [1]: 35%

Cl.NNc1nnc(-c2ccccc2F)s1
Reduction [1]: 31%

COc1cccc(OC)c1-c1nnc(NN)s1.Cl
Reduction [1]: 33%

NNc1nnc(-c2ccco2)s1
Reduction [1]: 39%

Cl.NNc1nnc(-c2ccccc2Br)s1
Reduction [1]: 48%

Cl.NNc1nnc(-c2ccccc2-c2ccccc2)s1
Reduction [1]: 18%

Cl.NNc1nnc(-c2cccc3ccccc23)s1
Reduction [1]: 26%

Cl.NNc1nnc(-c2ccc(Cl)c(Cl)c2)s1
Reduction [1]: 17%

Cl.NNc1nnc(-c2ccccn2)s1
Reduction [1]: 21%

Cc1ccc(-c2nnc(NN)s2)c(C)c1.Cl
Reduction [1]: 61%

Cc1cccc(-c2nnc(NN)s2)c1C.Cl
Reduction [1]: 50%

COc1cc2nc(N3CCN(C(=O)c4ccco4)CC3)nc(N)c2cc1OC [PRAZOSIN]
Increase in blood pressure [3]: 23 mmHg | Increase in blood pressure [4]: 67 mmHg | Increase in blood pressure [5]: 32 mmHg | Increase in blood pressure [6]: 18 mmHg | Increase in blood pressure [7]: 49 mmHg | Increase in blood pressure [8]: 26 mmHg | Increase in blood pressure [9]: 31 mmHg | Increase in blood pressure [10]: 30 mmHg | Increase in blood pressure [11]: 45 mmHg

Cl.NNc1nnc(-c2ccccc2[N+](=O)[O-])s1
Reduction [1]: 26%

Cc1ccc(F)cc1-c1nnc(NN)s1.Cl
Reduction [1]: 63%

COc1cccc(-c2nnc(NN)s2)c1.Cl
Reduction [1]: 18%

Cc1cc(F)ccc1-c1nnc(NN)s1.Cl
Reduction [1]: 58%

COc1ccc(-c2nnc(NN)s2)cc1OC.Cl
Reduction [27]: 24%

Cc1ccc(C)c(-c2nnc(NN)s2)c1.Cl
Reduction [1]: 50%

CCc1ccccc1-c1nnc(NN)s1.Cl
Increase in blood pressure [16]: 2 mmHg | Increase in blood pressure [17]: 6 mmHg | Increase in blood pressure [18]: 8 mmHg | Increase in blood pressure [19]: 25 mmHg | Increase in blood pressure [20]: 14 mmHg | Increase in blood pressure [21]: 14 mmHg | Increase in blood pressure [22]: 25 mmHg | Increase in blood pressure [23]: 32 mmHg | Reduction [24]: 42% | Reduction [2]: 54% | Increase in blood pressure [25]: 22 mmHg

Cl.NNc1nnc(-c2ccccc2I)s1
Reduction [1]: 58% | Reduction [2]: 24%

Cc1ccsc1-c1nnc(NN)s1.Cl
Reduction [1]: 48%

Cl.NNc1nnc(-c2ccc(C(F)(F)F)cc2)s1
Reduction [1]: 21%

CCC[S+]([O-])c1ccccc1-c1nnc(NN)s1.Cl (stereo not given)
Reduction [1]: 48%

Cc1cccc(-c2nnc(NN)s2)c1.Cl
Reduction [1]: 29%
